In ChEMBL document CHEMBL3351896, “Small Molecule that Reverses Dexamethasone Resistance in T-cell Acute Lymphoblastic Leukemia (T-ALL)” (ACS Med Chem Lett, 2014):
Calls of active or inactive are those of the source. The rule behind the calls is not given here.

What was measured:
Format in all cases: functional, cell-based
[1] = tested on: CUTLL1; experiment: Effect on RAD51AP1 gene expression in human CUTLL1 cells in presence of 1 uM dexamethasone at 30 uM after 24 hrs by microarray method
How it was run: (§1)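 Human CUTLL1 T-ALL cells exposed for 24 h to vehicle (DMSO), dexamethasone alone (1 μM), test compound alone (30 μM), or dexamethasone 1 μM plus compound 30 μM, each in triplicate. Expression profiled by microarray. Glucocorticoid-regulated gene sets from ALL patients on glucocorticoid therapy scored by GSEA. Leading-edge genes compared between the combination and dexamethasone alone.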

[2] = tested on: CUTLL1; experiment: Growth inhibition of human CUTLL1 cells at 12.5 to 50 uM in presence of 1 uM dexamethasone and 1 uM […] and glucocorticoid receptor antagonist RU486 after 48 hrs by alamar blue assay
How it was run: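 CUTLL1 cells treated for 48 h with compound, with or without dexamethasone 1 μM and RU486 1 μM. Growth inhibition read out by alamar blue.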

[3] = tested on: CUTLL1; experiment: Effect on BTG1 gene expression in human CUTLL1 cells in absence of 1 uM dexamethasone at 30 uM after 24 hrs by microarray method
How it was run: (§2)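 CUTLL1 T-ALL cells exposed 24 h to vehicle (DMSO), dexamethasone alone (1 μM), test agent alone (30 μM), or dexamethasone (1 μM) plus test agent (30 μM), in triplicate. Expression profiled by microarray. Leading-edge genes from GSEA were compared between the dexamethasone-plus-agent and dexamethasone-alone groups, using glucocorticoid-regulated gene sets from ALL patients on glucocorticoid therapy.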

[4] = tested on: CUTLL1; experiment: Effect on ALYREF gene expression in human CUTLL1 cells in absence of 1 uM dexamethasone at 30 uM after 24 hrs by microarray method; how it was run: as §2
[5] = tested on: CUTLL1; experiment: Effect on CDC45 gene expression in human CUTLL1 cells in absence of 1 uM dexamethasone at 30 uM after 24 hrs by microarray method; how it was run: as §2
[6] = tested on: CUTLL1; experiment: Effect on SMC2 gene expression in human CUTLL1 cells in absence of 1 uM dexamethasone at 30 uM after 24 hrs by microarray method; how it was run: as §1
[7] = tested on: CUTLL1; experiment: Effect on BTG1 gene expression in human CUTLL1 cells in presence of 1 uM dexamethasone at 30 uM after 24 hrs by microarray method; how it was run: as §2
[8] = tested on: CUTLL1; experiment: Effect on RPS14 gene expression in human CUTLL1 cells in absence of 1 uM dexamethasone at 30 uM after 24 hrs by microarray method; how it was run: as §1
[9] = tested on: CUTLL1; experiment: Effect on ZWINT gene expression in human CUTLL1 cells in presence of 1 uM dexamethasone at 30 uM after 24 hrs by microarray method; how it was run: as §1
[10] = tested on: CUTLL1; experiment: Effect on ALYREF gene expression in human CUTLL1 cells in presence of 1 uM dexamethasone at 30 uM after 24 hrs by microarray method; how it was run: as §2
[11] = tested on: CUTLL1; experiment: Effect on RANBP1 gene expression in human CUTLL1 cells in presence of 1 uM dexamethasone at 30 uM after 24 hrs by microarray method; how it was run: as §1
[12] = tested on: CUTLL1; experiment: Effect on APITD1 gene expression in human CUTLL1 cells in absence of 1 uM dexamethasone at 30 uM after 24 hrs by microarray method; how it was run: as §2
[13] = tested on: CUTLL1; experiment: Effect on NXT1 gene expression in human CUTLL1 cells in absence of 1 uM dexamethasone at 30 uM after 24 hrs by microarray method; how it was run: as §2
[14] = tested on: CUTLL1; experiment: Effect on TWISTNB gene expression in human CUTLL1 cells in presence of 1 uM dexamethasone at 30 uM after 24 hrs by microarray method; how it was run: as §1
[15] = tested on: CUTLL1; experiment: Effect on NHP2 gene expression in human CUTLL1 cells in presence of 1 uM dexamethasone at 30 uM after 24 hrs by microarray method; how it was run: as §2
[16] = tested on: CUTLL1; experiment: Potentiation of dexamethasone-induced cytotoxicity against human CUTLL1 cells with low GR expression levels at 50 uM after 48 hrs by alamar blue assay
How it was run: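 Human CUTLL1 T-ALL cells engineered to express high (overexpressed) or low (knockdown) glucocorticoid receptor levels. Exposed to compound alone or with 1 μM dexamethasone. Alamar blue growth inhibition read after 48 h.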

[17] = tested on: CUTLL1; experiment: Increase in GR expression in human CUTLL1 cells at < 25 uM after 24 hrs by RT-qPCR method
[18] = tested on: CUTLL1; experiment: Effect on CDC25A gene expression in human CUTLL1 cells in presence of 1 uM dexamethasone at 30 uM after 24 hrs by microarray method; how it was run: as §2
[19] = tested on: CUTLL1; experiment: Growth inhibition of human CUTLL1 cells at 50 uM in presence of etoposide after 48 hrs by alamar blue assay
[20] = tested on: CUTLL1; experiment: Effect on ZFP36L2 gene expression in human CUTLL1 cells in presence of 1 uM dexamethasone at 30 uM after 24 hrs by microarray method; how it was run: as §1
[21] = tested on: CUTLL1; experiment: Growth inhibition of human CUTLL1 cells at 50 uM in presence of deferoxamine after 48 hrs by alamar blue assay
[22] = tested on: CUTLL1; experiment: Effect on POLE3 gene expression in human CUTLL1 cells in presence of 1 uM dexamethasone at 30 uM after 24 hrs by microarray method; how it was run: as §1
[23] = tested on: CUTLL1; experiment: Effect on HELLS gene expression in human CUTLL1 cells in presence of 1 uM dexamethasone at 30 uM after 24 hrs by microarray method; how it was run: as §2
[24] = tested on: CUTLL1; experiment: Effect on NME1 gene expression in human CUTLL1 cells in absence of 1 uM dexamethasone at 30 uM after 24 hrs by microarray method; how it was run: as §2
[25] = tested on: CUTLL1; experiment: Effect on TWISTNB gene expression in human CUTLL1 cells in absence of 1 uM dexamethasone at 30 uM after 24 hrs by microarray method; how it was run: as §1
[26] = tested on: CUTLL1; experiment: Effect on BCCIP gene expression in human CUTLL1 cells in absence of 1 uM dexamethasone at 30 uM after 24 hrs by microarray method; how it was run: as §2
[27] = tested on: CUTLL1; experiment: Increase in GR expression in human CUTLL1 cells at 25 to 50 uM in presence of 1 uM dexamethasone and 1 uM […] and glucocorticoid receptor antagonist RU486 after 24 hrs by Western blotting method
How it was run: (§3)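 CUTLL1 cells exposed to compound (25 or 50 μM) alone, with 1 μM dexamethasone, or with dexamethasone plus 1 μM RU486, for 6 or 24 h. GR measured as protein by Western blot and as transcript by RT-qPCR.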

[28] = tested on: CUTLL1; experiment: Increase in GR expression in human CUTLL1 cells at 50 uM after 6 hrs by RT-qPCR method; how it was run: as §3
[29] = tested on: CUTLL1; experiment: Induction of PARP1 cleavage in human CUTLL1 cells at 25 uM after 24 hrs by western blotting method
How it was run: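 CUTLL1 cells exposed 24 h to compound (25 μM) alone, with 1 μM dexamethasone, or with dexamethasone plus 1 μM RU486. Apoptosis read as cleaved PARP by Western blot, quantified as fold change.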

[30] = tested on: CUTLL1; experiment: Effect on TSC22D3 gene expression in human CUTLL1 cells in absence of 1 uM dexamethasone at 30 uM after 24 hrs by microarray method; how it was run: as §1
[31] = tested on: CUTLL1; experiment: Effect on BYSL gene expression in human CUTLL1 cells in presence of 1 uM dexamethasone at 30 uM after 24 hrs by microarray method; how it was run: as §2
[32] = tested on: CUTLL1; experiment: Effect on MCM10 gene expression in human CUTLL1 cells in absence of 1 uM dexamethasone at 30 uM after 24 hrs by microarray method; how it was run: as §2

Q: `Nc1ncc(-c2ccncc2)c(C2CC2)n1` was tested. Which Activity [1] did it give?
A: Active

Q: And the “growth inhibition (GI)” value [2]?
A: inactive

Q: And the Activity [3]?
A: inactive

Q: And the Activity [4]?
A: inactive

Q: What about the Activity [5] of the same molecule?
A: inactive

Q: What about the Activity [6] of the same molecule?
A: inactive

Q: What about the Activity [7] of the same molecule?
A: Active

Q: What about the Activity [8] of the same molecule?
A: inactive

Q: And the Activity [9]?
A: Active

Q: What about the Activity [10] of the same molecule?
A: Active

Q: What about the Activity [11] of the same molecule?
A: Active

Q: And the Activity [12]?
A: inactive

Q: What about the Activity [13] of the same molecule?
A: inactive

Q: And the Activity [14]?
A: Active

Q: And the Activity [15]?
A: Active

Q: And the Activity [16]?
A: Active

Q: What about the Activity [17] of the same molecule?
A: inactive

Q: And the Activity [18]?
A: Active

Q: And the “growth inhibition (GI)” value [19]?
A: inactive

Q: And the Activity [20]?
A: Active

Q: And the “growth inhibition (GI)” value [21]?
A: inactive

Q: And the Activity [22]?
A: Active

Q: What about the Activity [23] of the same molecule?
A: Active

Q: What about the Activity [24] of the same molecule?
A: inactive

Q: And the Activity [25]?
A: inactive

Q: What about the Activity [26] of the same molecule?
A: inactive

Q: What about the Activity [27] of the same molecule?
A: inactive

Q: What about the Activity [28] of the same molecule?
A: inactive

Q: And the Activity [29]?
A: inactive

Q: What about the Activity [30] of the same molecule?
A: inactive

Q: What about the Activity [31] of the same molecule?
A: Active

Q: And the Activity [32]?
A: inactive
